Tests used:
advanced solid tumors = assay: APG-1387 monotherapy phase I trial: antitumor activity; assay type: in vivo, human
[1] = system: NK cell (CD3, −CD16+, and CD56+) populations; assay: Combination trial: peripheral blood lymphocyte subsets by flow cytometry; assay type: in vivo, human
Method in brief: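 Combination regimen: toripalimab 240 mg i.v. Q3W plus test compound i.v., either 20–30 mg on D1/8 (3+3 stage) or 45 mg on D1/8/15 (second stage). Peripheral blood (3 ml) was drawn on C1D1, C2D1, C3D1 and at end of treatment. Lymphocyte subsets were analysed by flow cytometry. Post-dose cell proportions were divided by each subject's baseline.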

[2] = system: subjects with advanced solid tumors; assay: APG-1387 monotherapy phase I trial: safety; assay type: in vivo, human
Method in brief: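 3+3 escalation of 0.3, 0.6, 4.0, 7.0, 12, 20, 30 and 45 mg, given as 30-min i.v. infusion on D1/8/15 with a 1-week rest per 28-day cycle. Safety was monitored by vitals, examination, haematology, biochemistry, thyroid, coagulation and ECG. AEs were graded by CTCAE 4.0 from consent to 90 days after last dose. DLTs were predefined drug-related grade ≥3–4 toxicities in cycle 1. MTD was the level below that with DLTs in ≥2 of 6 subjects.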

[3] = system: IFN-γ, IL-12/IL-23p40, IL-5, and IL-6; assay: Combination trial: plasma cytokines; assay type: in vivo, human; conditions: 4 and 24 h after APG-1387 dosing, 16 subjects
Method in brief: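 Combination regimen: toripalimab 240 mg i.v. Q3W with the test compound i.v. weekly on D1/8 or D1/8/15. Plasma was collected on C1D1 pre-dose, at 4 and 24 h after the first test compound dose, and on C2D1 and C3D1 before toripalimab. Cytokines were measured by Meso Scale Discovery assay. Post-dose IFN-γ, IL-12, IL-5 and IL-6 were normalised to each subject's baseline.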

[4] = APG-1387 monotherapy phase I trial: plasma pharmacokinetics; assay type: in vivo, human
[5] = system: patients with advanced solid tumors; conditions: cited from earlier work
[6] = system: adults with refractory solid tumors or lymphoma; conditions: monotherapy phase I trial; cited from earlier work
[7] = 28 participants, 30- and 45-mg groups

CN[C@@H](C)C(=O)N[C@H]1CN(S(=O)(=O)c2cccc(S(=O)(=O)N3CC[C@H]4CC[C@@H](C(=O)NC(c5ccccc5)c5ccccc5)N4C(=O)[C@@H](NC(=O)[C@H](C)NC)C3)c2)CC[C@H]2CC[C@@H](C(=O)NC(c3ccccc3)c3ccccc3)N2C1=O [APG-1387]
Disease control rate (DCR) (advanced solid tumors; 23 participants): 21.7% | Best overall response: Complete response (advanced solid tumors; n 23): 0 (0) n (%) | Best overall response: Partial response (advanced solid tumors; n 23): 0 (0) n (%) | Best overall response: Progressive disease (advanced solid tumors; n 23): 18 (78·3) n (%) | Best overall response: Stable disease (advanced solid tumors; n 23): 5 (21·7) n (%) | Disease control rate (advanced solid tumors; n 23): 5 (21·7) n (%) | Objective response rate (advanced solid tumors; n 23): 0 (0) n (%) | Duration of SD with tumor reduction (advanced solid tumors; one individual with CRC, 20-mg group): 16 weeks | NK cell populations in peripheral blood ([1]; 45-mg dose of APG-1387, combination trial): increased | NK cell populations in peripheral blood ([1]; low doses of APG-1387, combination trial): did not change significantly | Dose-limiting toxicities (DLT) ([2]; 0.3-45 mg i.v. D1/8/15 of 28-day cycle, 28 subjects): no DLT occurred | Subjects with TRAEs ([2]; 28 participants): 21.4% | TRAE pruritus ([2]; 28 participants, 20-mg group): 3.6% | TRAE elevated ALT [2, 7]: 7.1% | TRAE elevated AST [2, 7]: 7.1% | TRAE asthenia ([2]; 28 participants, 45-mg group): 3.6% | TRAE facial-nerve disorder ([2]; 28 participants, all in 45-mg group): 10.7% | Participants with grade ≥3 TRAE (ALT elevation) ([2]; 28 subjects): 3.6% | Any TRAE, All grade ([2]; all doses, n = 28): 6 (21·4) n (%) | Any TRAE, Grade ≥3 ([2]; all doses, n = 28): 1 (3·6) n (%) | TRAE Alanine aminotransferase elevation, All grade ([2]; all doses, n = 28): 2 (7·1) n (%) | TRAE Alanine aminotransferase elevation, Grade ≥3 ([2]; all doses, n = 28): 1 (3·6) n (%) | TRAE Amylase elevation, All grade ([2]; all doses, n = 28): 0 (0) n (%) | TRAE Amylase elevation, Grade ≥3 ([2]; all doses, n = 28): 0 (0) n (%) | TRAE Aspartate aminotransferase elevation, All grade ([2]; all doses, n = 28): 2 (7·1) n (%) | TRAE Aspartate aminotransferase elevation, Grade ≥3 ([2]; all doses, n = 28): 0 (0) n (%) | TRAE Asthenia, All grade ([2]; all doses, n = 28): 1 (3·6) n (%) | TRAE Asthenia, Grade ≥3 ([2]; all doses, n = 28): 0 (0) n (%) | TRAE Blood creatinine elevation, All grade ([2]; all doses, n = 28): 0 (0) n (%) | TRAE Blood creatinine elevation, Grade ≥3 ([2]; all doses, n = 28): 0 (0) n (%) | TRAE Decreased appetite, All grade ([2]; all doses, n = 28): 0 (0) n (%) | TRAE Decreased appetite, Grade ≥3 ([2]; all doses, n = 28): 0 (0) n (%) | TRAE Facial-nerve disorder, All grade ([2]; all doses, n = 28): 3 (10·7) n (%) | TRAE Facial-nerve disorder, Grade ≥3 ([2]; all doses, n = 28): 0 (0) n (%) | TRAE Headache, All grade ([2]; all doses, n = 28): 0 (0) n (%) | TRAE Headache, Grade ≥3 ([2]; all doses, n = 28): 0 (0) n (%) | TRAE Hypoesthesia, All grade ([2]; all doses, n = 28): 0 (0) n (%) | TRAE Hypoesthesia, Grade ≥3 ([2]; all doses, n = 28): 0 (0) n (%) | TRAE Hypogeusia, All grade ([2]; all doses, n = 28): 0 (0) n (%) | TRAE Hypogeusia, Grade ≥3 ([2]; all doses, n = 28): 0 (0) n (%) | TRAE Hypothyroidism, All grade ([2]; all doses, n = 28): 0 (0) n (%) | TRAE Hypothyroidism, Grade ≥3 ([2]; all doses, n = 28): 0 (0) n (%) | TRAE Immune-mediated pancreatitis, All grade ([2]; all doses, n = 28): 0 (0) n (%) | TRAE Immune-mediated pancreatitis, Grade ≥3 ([2]; all doses, n = 28): 0 (0) n (%) | TRAE Infusion site reaction, All grade ([2]; all doses, n = 28): 0 (0) n (%) | TRAE Infusion site reaction, Grade ≥3 ([2]; all doses, n = 28): 0 (0) n (%) | TRAE Leukopenia, All grade ([2]; all doses, n = 28): 0 (0) n (%) | TRAE Leukopenia, Grade ≥3 ([2]; all doses, n = 28): 0 (0) n (%) | TRAE Lipase elevation, All grade ([2]; all doses, n = 28): 0 (0) n (%) | TRAE Lipase elevation, Grade ≥3 ([2]; all doses, n = 28): 0 (0) n (%) | TRAE Platelet count decrease, All grade ([2]; all doses, n = 28): 0 (0) n (%) | TRAE Platelet count decrease, Grade ≥3 ([2]; all doses, n = 28): 0 (0) n (%) | TRAE Pruritus, All grade ([2]; all doses, n = 28): 1 (3·6) n (%) | TRAE Pruritus, Grade ≥3 ([2]; all doses, n = 28): 0 (0) n (%) | TRAE Rash, All grade ([2]; all doses, n = 28): 0 (0) n (%) | TRAE Rash, Grade ≥3 ([2]; all doses, n = 28): 0 (0) n (%) | Maximum tolerated dose (MTD) ([2]; doses up to 45 mg): not reached | Subjects with treatment-emergent adverse events ([2]; safety population, 28 participants): 89.3% | Plasma levels of IFN-γ, IL-12/IL-23p40, IL-5, and IL-6 [3]: significantly increased | Increase of Cmax and AUC0-t with dose ([4]; 0.3-45 mg): approximately dose-proportional | Accumulation after multiple dosing ([4]; QW dosing schedule): No significant accumulation | Mean rate of clearance ([4]; range across doses): 15.9 to 60.7 L/h | Mean steady-state volume of distribution (Vss) ([4]; range across doses): 10.1 to 60.1 L | Mean terminal half-life ([4]; range across doses): 44.5 to 672 min | Median time to maximum plasma concentration (Cmax) ([4]; range across doses, QW i.v. infusion 30 min): 0.25 to 0.50 h

CN[C@@H](C)C(=O)N[C@H](C(=O)N1CCC[C@H]1c1nc(C(=O)c2ccc(F)cc2)cs1)C1CCCCC1 [LCL161]
Cytokine release syndrome (CRS) ([5]; high doses of 1800, 2100, and 3000 mg): grade 3-4 cytokine release syndrome | CR or PR ([5]; monotherapy phase I trial): no participant had a CR or PR | Subjects with best response of SD ([5]; monotherapy phase I trial): 19%

CC[C@H](NC(=O)[C@H](C)NC)C(=O)N1C[C@@H](O)C[C@H]1Cc1c(-c2[nH]c3cc(F)ccc3c2C[C@@H]2C[C@H](O)CN2C(=O)[C@H](CC)NC(=O)[C@H](C)NC)[nH]c2cc(F)ccc12 [birinapant]
CR or PR [6]: no participant had a CR or PR | Subjects with best response of SD [6]: 28%
